Results taken from BindingDB's records for doi:10.1021/acs.jmedchem.5b01947 (Amgen, 2016).
Positions of bridges follow the written chain, without caps; N, C: chain ends. Residues, ends and D or L forms follow the SMILES beside them.

What was measured:
[1] = biological target: T1, Sodium channel protein type 5 subunit alpha (Homo sapiens, UniProt Q14524); assay: Inhibition of human Nav1.5 expressed in HEK293 cells assessed as inward peak current by ion-works quattro patch clamp electrophysiology method
Procedure, shortened: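 Stable HEK293 line expressing human NaV1.5, recorded by population patch clamp on the IonWorks Quattro.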

[2] = biological target: T1, Sodium channel protein type 5 subunit alpha; assay: Inhibition of human Nav1.5 expressed in HEK293 cells by whole cell patch clamp electrophysiology method
Procedure, shortened: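 Stable HEK293 line expressing human NaV1.5. Peptides were used only at >95% purity with the correct m/z, and were quantified by chemiluminescent nitrogen detection against a caffeine standard curve.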

[3] = biological target: Sodium channel protein type 9 subunit alpha (Homo sapiens, UniProt Q15858); assay: Inhibition of human Nav1.7 expressed in HEK293 cells by whole cell patch clamp electrophysiology method
Chain of Sodium channel protein type 9 subunit alpha (Q15858 whole entry): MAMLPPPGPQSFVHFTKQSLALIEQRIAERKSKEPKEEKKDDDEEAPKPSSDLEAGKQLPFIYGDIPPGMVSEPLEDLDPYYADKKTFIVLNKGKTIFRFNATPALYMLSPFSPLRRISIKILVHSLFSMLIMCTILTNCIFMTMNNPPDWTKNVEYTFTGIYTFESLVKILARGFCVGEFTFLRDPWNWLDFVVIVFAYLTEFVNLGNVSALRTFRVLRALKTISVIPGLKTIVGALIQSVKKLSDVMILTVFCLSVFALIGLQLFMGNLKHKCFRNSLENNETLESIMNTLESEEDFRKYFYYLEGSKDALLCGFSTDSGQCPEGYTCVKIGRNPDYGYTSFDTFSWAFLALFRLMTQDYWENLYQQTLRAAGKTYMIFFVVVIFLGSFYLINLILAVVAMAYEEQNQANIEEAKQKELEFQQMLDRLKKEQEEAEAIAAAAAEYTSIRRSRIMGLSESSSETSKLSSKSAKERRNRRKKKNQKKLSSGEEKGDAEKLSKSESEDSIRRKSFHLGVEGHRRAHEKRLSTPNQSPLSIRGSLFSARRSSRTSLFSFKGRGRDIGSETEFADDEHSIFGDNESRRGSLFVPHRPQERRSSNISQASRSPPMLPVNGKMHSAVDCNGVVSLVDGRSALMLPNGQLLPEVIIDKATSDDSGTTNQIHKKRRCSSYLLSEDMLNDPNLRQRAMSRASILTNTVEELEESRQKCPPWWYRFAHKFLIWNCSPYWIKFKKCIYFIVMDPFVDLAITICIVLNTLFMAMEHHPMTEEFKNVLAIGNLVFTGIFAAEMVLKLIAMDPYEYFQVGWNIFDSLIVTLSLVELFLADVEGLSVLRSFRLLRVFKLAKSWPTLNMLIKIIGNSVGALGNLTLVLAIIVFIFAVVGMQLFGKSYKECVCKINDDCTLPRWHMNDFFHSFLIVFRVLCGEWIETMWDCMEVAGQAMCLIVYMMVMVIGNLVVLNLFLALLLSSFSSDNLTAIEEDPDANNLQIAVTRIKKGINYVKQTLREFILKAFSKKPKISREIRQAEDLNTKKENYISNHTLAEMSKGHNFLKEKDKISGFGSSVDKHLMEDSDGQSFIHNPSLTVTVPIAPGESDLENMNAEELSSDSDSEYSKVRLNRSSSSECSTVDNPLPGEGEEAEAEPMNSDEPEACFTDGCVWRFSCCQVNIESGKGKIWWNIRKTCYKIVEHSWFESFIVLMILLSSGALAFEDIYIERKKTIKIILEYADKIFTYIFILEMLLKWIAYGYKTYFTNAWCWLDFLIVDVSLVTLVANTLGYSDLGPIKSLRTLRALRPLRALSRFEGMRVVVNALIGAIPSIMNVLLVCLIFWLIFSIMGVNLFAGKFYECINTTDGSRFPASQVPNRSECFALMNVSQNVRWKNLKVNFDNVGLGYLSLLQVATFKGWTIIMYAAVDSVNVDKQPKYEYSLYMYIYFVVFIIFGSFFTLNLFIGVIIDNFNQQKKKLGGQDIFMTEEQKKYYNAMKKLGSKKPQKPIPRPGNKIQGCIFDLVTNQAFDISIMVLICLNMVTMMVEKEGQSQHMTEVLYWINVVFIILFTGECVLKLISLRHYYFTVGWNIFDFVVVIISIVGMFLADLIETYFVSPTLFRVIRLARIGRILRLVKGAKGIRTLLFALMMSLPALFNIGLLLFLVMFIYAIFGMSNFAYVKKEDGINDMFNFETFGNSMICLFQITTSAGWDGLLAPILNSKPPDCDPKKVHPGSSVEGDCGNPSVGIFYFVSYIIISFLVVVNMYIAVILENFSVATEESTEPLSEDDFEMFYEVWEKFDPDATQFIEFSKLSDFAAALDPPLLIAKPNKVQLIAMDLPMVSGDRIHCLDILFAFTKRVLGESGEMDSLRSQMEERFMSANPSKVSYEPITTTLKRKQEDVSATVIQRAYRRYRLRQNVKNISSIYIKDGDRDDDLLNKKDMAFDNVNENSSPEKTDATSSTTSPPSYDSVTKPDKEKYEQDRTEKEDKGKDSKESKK

T1 sequence (Q14524 whole entry): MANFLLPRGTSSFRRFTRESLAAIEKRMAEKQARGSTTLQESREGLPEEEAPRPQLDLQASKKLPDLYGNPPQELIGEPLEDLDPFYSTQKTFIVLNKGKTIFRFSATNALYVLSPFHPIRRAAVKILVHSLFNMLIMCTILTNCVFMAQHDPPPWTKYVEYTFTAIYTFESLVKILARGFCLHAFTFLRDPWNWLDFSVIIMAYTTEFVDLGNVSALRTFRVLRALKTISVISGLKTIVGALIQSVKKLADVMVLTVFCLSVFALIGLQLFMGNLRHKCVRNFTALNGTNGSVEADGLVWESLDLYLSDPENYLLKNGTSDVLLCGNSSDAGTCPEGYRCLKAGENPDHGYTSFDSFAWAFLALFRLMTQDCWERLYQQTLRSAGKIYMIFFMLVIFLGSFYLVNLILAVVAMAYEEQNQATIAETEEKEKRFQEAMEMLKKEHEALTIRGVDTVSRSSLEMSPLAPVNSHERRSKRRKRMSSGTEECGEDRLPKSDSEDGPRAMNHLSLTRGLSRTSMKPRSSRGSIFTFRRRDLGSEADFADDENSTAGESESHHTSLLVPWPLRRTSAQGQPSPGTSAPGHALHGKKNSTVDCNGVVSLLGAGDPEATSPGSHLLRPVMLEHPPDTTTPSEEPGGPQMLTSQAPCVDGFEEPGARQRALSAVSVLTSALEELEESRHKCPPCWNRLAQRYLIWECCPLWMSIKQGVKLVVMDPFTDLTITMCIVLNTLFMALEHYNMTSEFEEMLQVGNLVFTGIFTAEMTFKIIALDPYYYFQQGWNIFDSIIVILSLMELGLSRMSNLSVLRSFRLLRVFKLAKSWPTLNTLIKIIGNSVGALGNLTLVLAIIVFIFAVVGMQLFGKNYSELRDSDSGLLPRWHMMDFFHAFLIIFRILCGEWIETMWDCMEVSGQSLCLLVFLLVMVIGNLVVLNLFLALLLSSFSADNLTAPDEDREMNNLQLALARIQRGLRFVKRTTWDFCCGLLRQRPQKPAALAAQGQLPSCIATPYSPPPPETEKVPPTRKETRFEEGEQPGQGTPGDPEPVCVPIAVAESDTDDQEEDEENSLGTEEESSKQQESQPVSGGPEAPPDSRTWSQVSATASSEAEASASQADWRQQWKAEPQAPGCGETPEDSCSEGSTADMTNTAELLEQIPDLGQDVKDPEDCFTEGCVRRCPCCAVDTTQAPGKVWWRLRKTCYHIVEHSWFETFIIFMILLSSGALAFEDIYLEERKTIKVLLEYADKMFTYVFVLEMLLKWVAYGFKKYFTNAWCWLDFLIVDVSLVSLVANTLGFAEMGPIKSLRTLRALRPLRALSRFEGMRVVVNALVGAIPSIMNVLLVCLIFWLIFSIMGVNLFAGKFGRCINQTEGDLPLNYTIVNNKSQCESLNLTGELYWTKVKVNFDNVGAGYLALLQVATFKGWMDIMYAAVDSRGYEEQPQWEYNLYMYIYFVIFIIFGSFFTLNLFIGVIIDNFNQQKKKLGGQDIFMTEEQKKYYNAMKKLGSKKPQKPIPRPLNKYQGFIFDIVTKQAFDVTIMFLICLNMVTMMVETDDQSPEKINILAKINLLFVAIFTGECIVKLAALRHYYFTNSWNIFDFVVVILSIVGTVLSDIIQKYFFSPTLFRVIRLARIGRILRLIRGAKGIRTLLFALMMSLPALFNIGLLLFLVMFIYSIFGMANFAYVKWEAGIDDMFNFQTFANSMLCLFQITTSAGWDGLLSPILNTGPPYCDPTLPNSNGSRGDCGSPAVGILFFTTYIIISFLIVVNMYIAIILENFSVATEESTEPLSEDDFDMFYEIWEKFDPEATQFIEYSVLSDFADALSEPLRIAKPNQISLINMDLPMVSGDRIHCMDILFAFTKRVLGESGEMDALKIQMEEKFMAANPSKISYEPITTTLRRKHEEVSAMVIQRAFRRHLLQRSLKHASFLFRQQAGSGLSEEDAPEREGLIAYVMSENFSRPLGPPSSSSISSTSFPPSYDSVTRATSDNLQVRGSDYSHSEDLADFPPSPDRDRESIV

Row | SMILES | IC50 [1] [µM] | IC50 [2] [nM] | IC50 [3] [nM]
1 | CC[C@H](C)[C@@H]1NC(=O)[C@@H]2CSSC[C@@H]3NC(=O)[C@H](C(C)C)NC(=O)[C@H](CC(C)C)NC(=O)[C@H](CC(N)=O)NC(=O)[C@@H]4CCCN4C(=O)[C@H](CCCNC(=N)N)NC(=O)[C@H](CSSC[C@H](NC(=O)[C@@H](N)CC(=O)O)C(=O)N[C@@H](CCC(=O)O)C(=O)NCC(=O)N[C@@H](Cc4ccccc4)C(=O)N[C@@H](CCSC)C(=O)N[C@@H](CCCNC(=N)N)C(=O)N[C@@H](CCCCN)C(=O)N2)NC(=O)[C@H](CSSC[C@@H](C(=O)N[C@@H](CCCCN)C(=O)N[C@@H](Cc2ccc(O)cc2)C(=O)N[C@H](C(=O)N[C@@H](Cc2ccccc2)C(N)=O)C(C)C)NC(=O)[C@H](Cc2c[nH]c4ccccc24)NC(=O)[C@H](CCCCN)NC(=O)[C@H](Cc2cnc[nH]2)NC(=O)[C@H]([C@@H](C)O)NC(=O)[C@H](CCCNC(=N)N)NC(=O)[C@H](CO)NC3=O)NC(=O)[C@H](CCCCN)NC(=O)[C@H](CC(=O)O)NC(=O)[C@H](CC(N)=O)NC(=O)[C@H](CC(=O)O)NC(=O)[C@@H]2CCCN2C1=O (H-DCEGFMRKCIPDNDKCCRPNLVCSRTHKWCKYVF-NH2; disulfide 2-17, 9-23, 16-30) | > 5 | – | –
2 | CC[C@H](C)[C@@H]1NC(=O)[C@@H]2CSSC[C@@H]3NC(=O)[C@H](C(C)C)NC(=O)[C@H](CC(C)C)NC(=O)[C@H](CC(N)=O)NC(=O)[C@@H]4CCCN4C(=O)[C@H](CCCNC(=N)N)NC(=O)[C@H](CSSC[C@H](NC(=O)[C@@H](N)CC(=O)O)C(=O)N[C@@H](CC(C)C)C(=O)NCC(=O)N[C@@H](Cc4ccccc4)C(=O)N[C@@H](CCSC)C(=O)N[C@@H](CCCNC(=N)N)C(=O)N[C@@H](CCCCN)C(=O)N2)NC(=O)[C@H](CSSC[C@@H](C(=O)N[C@@H](CCCCN)C(=O)N[C@@H](Cc2ccc(O)cc2)C(=O)N[C@H](C(=O)N[C@@H](Cc2ccccc2)C(=O)N[C@@H](Cc2c[nH]c4ccccc24)C(N)=O)C(C)C)NC(=O)[C@H](Cc2c[nH]c4ccccc24)NC(=O)[C@H](CCCCN)NC(=O)[C@H](Cc2c[nH]cn2)NC(=O)[C@H]([C@@H](C)O)NC(=O)[C@H](CCCNC(=N)N)NC(=O)[C@H](CO)NC3=O)NC(=O)[C@H](CCCCN)NC(=O)[C@H](CC(=O)O)NC(=O)[C@H](CC(N)=O)NC(=O)[C@H](CC(=O)O)NC(=O)[C@@H]2CCCN2C1=O | > 5 | 2700 | 10
